Key:
[1] = test system: L1210; experiment: Ratio of IC50 for Mycoplasma hyorhinis-infected mouse L1210 cells to IC50 for mouse L1210/0 cells after 48 hrs by cell counting; format: functional
Summary of the method: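 Murine L1210/0 cells were compared with L1210/TK cells, selected for resistance to 5-bromo-2'-dUrd, and with L1210.Hyor cells, chronically infected with Mycoplasma hyorhinis. Cells were grown in DMEM with 10% FBS, 10 mM Hepes and 1 mM pyruvate at 37 °C and 5% CO2, then seeded at 60 000 cells/well with compound. They were Coulter-counted after 48 h. […] Mean of 2–4 experiments.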

[2] = test system: L1210; experiment: Cytostatic activity against Mycoplasma hyorhinis-infected mouse L1210 cells after 48 hrs by cell counting; format: functional, cell-based; details: L1210, 48 h
Summary of the method: (§1)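 Suspension leukemia cells in DMEM with 10% FBS, 10 mM Hepes and 1 mM sodium pyruvate at 37 °C under 5% CO2. Seeded at 60 000 cells/well with graded compound levels. Grown 48 h (L1210) or 72 h (CEM), then counted by Coulter counter. Mean ± SD of two to four independent experiments.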

[3] = test system: HeLa; experiment: Cytostatic activity against human HeLa cells […] by cell counting; format: functional, cell-based
[4] = test system: HeLa; experiment: Cytostatic activity against thymidine-kinase deficient human HeLa cells […]; format: functional, cell-based
[5] = test system: CCRF-CEM; experiment: Cytostatic activity against thymidine-kinase deficient human CEM cells after 72 hrs by cell counting; format: functional, cell-based; summary of the method: as §1
[6] = test system: CCRF-CEM; experiment: Cytostatic activity against human CEM/0 cells after 72 hrs by cell counting; format: functional, cell-based
Summary of the method: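 Suspension leukemia cells in DMEM with 10% FBS, 10 mM Hepes and 1 mM sodium pyruvate at 37 °C under 5% CO2. Seeded at 60 000 cells/well with graded compound levels. Grown 48 h (L1210) or 72 h (CEM), then counted by Coulter counter. […] Mean ± SD of two to four independent experiments.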

[7] = Cytostatic activity against mouse L1210/0 cells after 48 hrs by cell counting; format: functional, cell-based; details: L1210/0, 48 h; summary of the method: as §1
[8] = test system: L1210; experiment: Cytostatic activity against thymidine-kinase deficient mouse L1210 cells after 48 hrs by cell counting; format: functional, cell-based; details: L1210, 48 h; summary of the method: as §1

CC(C)C[C@H](NP(=O)(OC[C@H]1O[C@@H](n2cc(F)c(=O)[nH]c2=O)C[C@@H]1O)Oc1cccc2ccccc12)C(=O)OCc1ccccc1 (mixture of isomers)
Ratio IC50 [1]: 1.7
IC50 [2]: 48 nM
IC50 [3]: 80 nM
IC50 [4]: 9400 nM
IC50 [5]: 30000 nM
IC50 [6]: 130 nM
IC50 [7]: 29 nM
IC50 [8]: 1500 nM

C[C@H](NP(=O)(OC[C@H]1O[C@@H](n2cc(F)c(=O)[nH]c2=O)C[C@@H]1O)Oc1cccc2ccccc12)C(=O)OCC(C)(C)C (mixture of isomers)
Ratio IC50 [1]: 1.9
IC50 [2]: 180 nM
IC50 [3]: 700 nM
IC50 [4]: 32000 nM
IC50 [5]: 6700 nM
IC50 [6]: 490 nM
IC50 [7]: 93 nM
IC50 [8]: 1200 nM

C[C@H](NP(=O)(OC[C@H]1O[C@@H](n2cc(F)c(=O)[nH]c2=O)C[C@@H]1O)Oc1cccc2ccccc12)C(=O)OC1CCCCC1 (mixture of isomers)
Ratio IC50 [1]: 1.4
IC50 [2]: 49 nM
IC50 [3]: 90 nM
IC50 [5]: 1000 nM
IC50 [6]: 57 nM
IC50 [7]: 36 nM
IC50 [8]: 150 nM

O=C(OCc1ccccc1)[C@@H]1CCCN1P(=O)(OC[C@H]1O[C@@H](n2cc(F)c(=O)[nH]c2=O)C[C@@H]1O)Oc1ccccc1 (mixture of isomers)
Ratio IC50 [1]: 51
IC50 [2]: 18000 nM
IC50 [3]: 1100 nM
IC50 [4]: 20000 nM
IC50 [5]: 28000 nM
IC50 [6]: 980 nM
IC50 [7]: 350 nM
IC50 [8]: 31000 nM

CCOC(=O)[C@@H](NP(=O)(OC[C@H]1O[C@@H](n2cc(F)c(=O)[nH]c2=O)C[C@@H]1O)Oc1ccccc1)C(C)C (mixture of isomers)
Ratio IC50 [1]: 22
IC50 [2]: 4400 nM
IC50 [3]: 1200 nM
IC50 [4]: 27000 nM
IC50 [5]: > 250000 nM
IC50 [6]: 1000 nM
IC50 [7]: 200 nM
IC50 [8]: 42000 nM

CCCCCCOC(=O)[C@H](C)NP(=O)(OC[C@H]1O[C@@H](n2cc(F)c(=O)[nH]c2=O)C[C@@H]1O)Oc1cccc2ccccc12 (mixture of isomers)
Ratio IC50 [1]: 0.69
IC50 [2]: 2.2 nM
IC50 [3]: 39 nM
IC50 [4]: 1800 nM
IC50 [5]: 650 nM
IC50 [6]: 80 nM
IC50 [7]: 3.2 nM
IC50 [8]: 76 nM

CCCOC(=O)[C@H](C)NP(=O)(OC[C@H]1O[C@@H](n2cc(F)c(=O)[nH]c2=O)C[C@@H]1O)Oc1cccc2ccccc12 (mixture of isomers)
Ratio IC50 [1]: 1.2
IC50 [2]: 36 nM
IC50 [3]: 110 nM
IC50 [4]: 2500 nM
IC50 [5]: 1100 nM
IC50 [6]: 140 nM
IC50 [7]: 30 nM
IC50 [8]: 160 nM

C[C@H](NP(=O)(OC[C@H]1O[C@@H](n2cc(F)c(=O)[nH]c2=O)C[C@@H]1O)Oc1cccc2ccccc12)C(=O)OC1CCC1 (mixture of isomers)
Ratio IC50 [1]: 2.2
IC50 [2]: 24 nM
IC50 [3]: 69 nM
IC50 [4]: 1500 nM
IC50 [5]: 1500 nM
IC50 [6]: 73 nM
IC50 [7]: 11 nM
IC50 [8]: 88 nM

C[C@H](NP(=O)(OC[C@H]1O[C@@H](n2cc(F)c(=O)[nH]c2=O)C[C@@H]1O)Oc1cccc2ccccc12)C(=O)OC1CCOCC1 (mixture of isomers)
Ratio IC50 [1]: 11.7
IC50 [2]: 480 nM
IC50 [3]: 130 nM
IC50 [4]: 15000 nM
IC50 [5]: 43000 nM
IC50 [6]: 110 nM
IC50 [7]: 41 nM
IC50 [8]: 27000 nM

CC(C)[C@H](NP(=O)(OC[C@H]1O[C@@H](n2cc(F)c(=O)[nH]c2=O)C[C@@H]1O)Oc1cccc2ccccc12)C(=O)OC1CCCCC1 (mixture of isomers)
Ratio IC50 [1]: 1.08
IC50 [2]: 1290 nM
IC50 [3]: 670 nM
IC50 [4]: 27000 nM
IC50 [5]: 46000 nM
IC50 [6]: 800 nM
IC50 [7]: 1200 nM
IC50 [8]: 35000 nM

CCOC(=O)[C@H](C)NP(=O)(OC[C@H]1O[C@@H](n2cc(F)c(=O)[nH]c2=O)C[C@@H]1O)Oc1ccccc1 (mixture of isomers)
Ratio IC50 [1]: 5
IC50 [2]: 540 nM
IC50 [3]: 480 nM
IC50 [4]: 9800 nM
IC50 [5]: 14000 nM
IC50 [6]: 920 nM
IC50 [7]: 110 nM
IC50 [8]: 940 nM

C[C@H](NP(=O)(OC[C@H]1O[C@@H](n2cc(F)c(=O)[nH]c2=O)C[C@@H]1O)Oc1cccc2ccccc12)C(=O)OCCC(C)(C)C (mixture of isomers)
Ratio IC50 [1]: 2.7
IC50 [2]: 32 nM
IC50 [3]: 78 nM
IC50 [4]: 1300 nM
IC50 [5]: 190 nM
IC50 [6]: 53 nM
IC50 [7]: 12 nM
IC50 [8]: 62 nM

CCCCCOC(=O)[C@H](Cc1ccccc1)NP(=O)(OC[C@H]1O[C@@H](n2cc(F)c(=O)[nH]c2=O)C[C@@H]1O)Oc1cccc2ccccc12 (mixture of isomers)
Ratio IC50 [1]: 4.67
IC50 [2]: 140 nM
IC50 [3]: 40 nM
IC50 [4]: 6600 nM
IC50 [5]: 8300 nM
IC50 [6]: 100 nM
IC50 [7]: 30 nM
IC50 [8]: 2900 nM

C[C@H](NP(=O)(OC[C@H]1O[C@@H](n2cc(F)c(=O)[nH]c2=O)C[C@@H]1O)Oc1cccc2ccccc12)C(=O)OC1Cc2ccccc2C1 (mixture of isomers)
Ratio IC50 [1]: 1.08
IC50 [2]: 42 nM
IC50 [3]: 100 nM
IC50 [4]: 7100 nM
IC50 [5]: 1000 nM
IC50 [6]: 79 nM
IC50 [7]: 39 nM
IC50 [8]: 40000 nM

CC[C@H](C)[C@H](NP(=O)(OC[C@H]1O[C@@H](n2cc(F)c(=O)[nH]c2=O)C[C@@H]1O)Oc1ccccc1)C(=O)OCc1ccccc1 (mixture of isomers)
Ratio IC50 [1]: 2.2
IC50 [2]: 2200 nM
IC50 [3]: 710 nM
IC50 [4]: 25000 nM
IC50 [5]: 30000 nM
IC50 [6]: 1000 nM
IC50 [7]: 980 nM
IC50 [8]: 1100 nM

C[C@H](NP(=O)(OC[C@H]1O[C@@H](n2cc(F)c(=O)[nH]c2=O)C[C@@H]1O)Oc1cccc2ccccc12)C(=O)OCC1CC1 (mixture of isomers)
Ratio IC50 [1]: 2.2
IC50 [2]: 31 nM
IC50 [3]: 68 nM
IC50 [4]: 1400 nM
IC50 [5]: 1100 nM
IC50 [6]: 59 nM
IC50 [7]: 14 nM
IC50 [8]: 120 nM

CCCCCOC(=O)[C@H](CCSC)NP(=O)(OC[C@H]1O[C@@H](n2cc(F)c(=O)[nH]c2=O)C[C@@H]1O)Oc1ccccc1 (mixture of isomers)
Ratio IC50 [1]: 3.2
IC50 [2]: 410 nM
IC50 [3]: 150 nM
IC50 [4]: 7100 nM
IC50 [5]: 13000 nM
IC50 [6]: 350 nM
IC50 [7]: 130 nM
IC50 [8]: 2200 nM

C[C@H](NP(=O)(OC[C@H]1O[C@@H](n2cc(F)c(=O)[nH]c2=O)C[C@@H]1O)Oc1cccc2ccccc12)C(=O)OC1CCCC1 (mixture of isomers)
Ratio IC50 [1]: 1.5
IC50 [2]: 24 nM
IC50 [3]: 71 nM
IC50 [4]: 2200 nM
IC50 [5]: 920 nM
IC50 [6]: 35 nM
IC50 [7]: 16 nM
IC50 [8]: 130 nM

CSCC[C@H](NP(=O)(OC[C@H]1O[C@@H](n2cc(F)c(=O)[nH]c2=O)C[C@@H]1O)Oc1ccccc1)C(=O)OCc1ccccc1 (mixture of isomers)
Ratio IC50 [1]: 13
IC50 [2]: 760 nM
IC50 [3]: 150 nM
IC50 [4]: 11000 nM
IC50 [5]: 25000 nM
IC50 [6]: 280 nM
IC50 [7]: 58 nM
IC50 [8]: 4100 nM

CSCC[C@H](NP(=O)(OC[C@H]1O[C@@H](n2cc(F)c(=O)[nH]c2=O)C[C@@H]1O)Oc1cccc2ccccc12)C(=O)OCc1ccccc1 (mixture of isomers)
Ratio IC50 [1]: 3.7
IC50 [2]: 200 nM
IC50 [3]: 87 nM
IC50 [4]: 8300 nM
IC50 [5]: 11000 nM
IC50 [6]: 190 nM
IC50 [7]: 54 nM
IC50 [8]: 1900 nM

CCCCCOC(=O)[C@H](CC(C)C)NP(=O)(OC[C@H]1O[C@@H](n2cc(F)c(=O)[nH]c2=O)C[C@@H]1O)Oc1cccc2ccccc12 (mixture of isomers)
Ratio IC50 [1]: 1.13
IC50 [2]: 35 nM
IC50 [3]: 39 nM
IC50 [4]: 7500 nM
IC50 [5]: 15000 nM
IC50 [6]: 71 nM
IC50 [7]: 31 nM
IC50 [8]: 1200 nM

CCCCCOC(=O)[C@@H](NP(=O)(OC[C@H]1O[C@@H](n2cc(F)c(=O)[nH]c2=O)C[C@@H]1O)Oc1cccc2ccccc12)[C@@H](C)CC (mixture of isomers)
Ratio IC50 [1]: 1.67
IC50 [2]: 700 nM
IC50 [3]: 300 nM
IC50 [4]: 11000 nM
IC50 [5]: 17000 nM
IC50 [6]: 460 nM
IC50 [7]: 420 nM
IC50 [8]: 12000 nM

O=C(OCc1ccccc1)[C@@H]1CCCN1P(=O)(OC[C@H]1O[C@@H](n2cc(F)c(=O)[nH]c2=O)C[C@@H]1O)Oc1cccc2ccccc12 (mixture of isomers)
Ratio IC50 [1]: 2.5
IC50 [2]: 650 nM
IC50 [3]: 1200 nM
IC50 [4]: 26000 nM
IC50 [5]: 32000 nM
IC50 [6]: 890 nM
IC50 [7]: 260 nM
IC50 [8]: 25000 nM

CCCCCOC(=O)C(C)(C)NP(=O)(OC[C@H]1O[C@@H](n2cc(F)c(=O)[nH]c2=O)C[C@@H]1O)Oc1cccc2ccccc12 (mixture of isomers)
Ratio IC50 [1]: 0.42
IC50 [2]: 19 nM
IC50 [3]: 120 nM
IC50 [4]: 2300 nM
IC50 [5]: 5400 nM
IC50 [6]: 140 nM
IC50 [7]: 45 nM
IC50 [8]: 300 nM
